Reference: ChEMBL document CHEMBL1240409, “Design, synthesis and evaluation of (E)-alpha-benzylthio chalcones as novel inhibitors of BCR-ABL kinase” (Bioorg Med Chem, 2010)

Columns and labels:
DU-145 = test: Growth inhibition of human DU145 cells after 96 hrs by trypan blue exclusion assay; format: functional; conditions: DU-145, 96 h
K562 = test: Growth inhibition of human K562 cells expressing p210Bcr/Abl after 96 hrs by trypan blue exclusion assay; format: functional, cell-based; conditions: K562, 96 h
Summary of the method: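 K562 cells were kept in RPMI with 10% FBS and penicillin–streptomycin at 37 °C under 5% CO2. Cells were seeded at 1 × 10^5 cells/mL with a range of compound concentrations, using DMSO as the negative control. After 96 h, viability was counted by Trypan blue exclusion and expressed as percent of DMSO control to derive GI50.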

| GI50 (DU-145) [µM] | GI50 (K562) [µM] | SMILES |
| --- | --- | --- |
| 10 | 10 | COc1ccc(/C=C(/SCc2ccc(Cl)cc2)C(=O)c2ccc(C(=O)O)cc2)cc1 |
| 10 | 1 | O=C(/C(=C\c1cccc(Cl)c1Cl)SCc1ccc(Cl)cc1)c1ccc(Cl)cc1 |
| 1 | > 100 | Cc1ccc(S/C(=C/c2ccc(Oc3ccccc3)cc2)C(=O)c2ccc(Br)cc2)cc1 |
| 10 | 1 | CCOc1cc(/C=C(\SCc2ccc(Cl)cc2Cl)C(=O)c2ccc(Cl)cc2)ccc1O |
| 10 | 50 | COc1cc(OC)c(C=C(C(=O)c2ccc(Cl)cc2)[S+]([O-])Cc2ccccc2Cl)c(OC)c1 (configuration not stated) |
| 10 | 1 | O=C(/C(=C\c1ccccc1OCc1ccccc1)S(=O)(=O)Cc1ccc(Cl)cc1)c1ccc(Br)cc1 |
| 50 | 50 | Cc1ccc(S/C(=C/c2sccc2C)C(=O)c2ccc(Cl)cc2)cc1 |
| 50 | 50 | CC(=O)c1ccc(/C=C(/Sc2ccc(C)cc2)C(=O)c2ccc(Br)cc2)cc1 |
| 10 | 10 | O=C(/C(=C\c1ccc(O)c([N+](=O)[O-])c1)SCc1ccc(Br)cc1)c1ccc(Br)cc1 |
| 2.5 | 1 | Cc1ccc(S(=O)(=O)/C(=C/c2ccccc2F)C(=O)c2ccc(Cl)cc2)cc1 |
| 50 | 50 | Cc1ccc(CS/C(=C/c2ccc(O)c(O)c2O)C(=O)c2ccc(Cl)cc2)cc1 |
| 1 | 1 | Cc1ccsc1/C=C(\C(=O)c1ccc([N+](=O)[O-])cc1)S(=O)(=O)Cc1ccc(Cl)cc1 |
| 1 | 1 | COc1ccc(/C=C(/Sc2ccc(C)cc2)C(=O)c2ccc(Cl)cc2)cc1O |
| 25 | 25 | O=C(/C(=C\c1c(O)cc(O)cc1O)SCc1ccc(Cl)c(Cl)c1)c1ccc(Cl)cc1 |
| > 100 | 10 | CN(C)c1ccc(/C=C(/SCc2ccc(Cl)cc2)C(=O)c2ccc(Cl)cc2)cc1 |
| 50 | 50 | Cc1ccc(CS/C(=C/c2c(O)cc(O)cc2O)C(=O)c2ccc(Cl)cc2)cc1 |

| GI50 (DU-145) [µM] | GI50 (K562) [µM] | SMILES |
| --- | --- | --- |
| 1 | 1 | O=C(/C(=C\c1ccc([N+](=O)[O-])c(O)c1)SCc1ccc(Br)cc1)c1ccc(C(F)(F)F)cc1 |
| 10 | 10 | O=C(O)c1ccc(C(=O)/C(=C\c2ccccc2F)SCc2ccc(Br)cc2)cc1 |
| 10 | 25 | Cc1ccc(S/C(=C/c2ccc(O)c([N+](=O)[O-])c2)C(=O)c2ccc(Cl)cc2)cc1 |
| 1 | 1 | Cc1ccc(S/C(=C/c2c[nH]c3ccc(Cl)cc23)C(=O)c2ccc(Br)cc2)cc1 |
| 50 | 1 | CN(C)c1ccc(/C=C(/SCc2ccc(F)cc2)C(=O)c2ccc(Cl)cc2)cc1 |
| 25 | 1 | Cc1ccc(S/C(=C/c2ccc(F)c(C)c2)C(=O)c2ccc(Br)cc2)cc1 |
| 25 | 1 | COc1ccc(/C=C(/Sc2ccc(Br)cc2)C(=O)c2ccc(Br)cc2)cc1 |
| 1 | 1 | O=C(C(=Cc1ccc(O)c([N+](=O)[O-])c1)SCc1ccc(Br)cc1)c1ccc([N+](=O)[O-])c(Cl)c1 |
| 10 | 10 | Cc1ccc(CS/C(=C/c2cc(Cl)cc(Cl)c2)C(=O)c2ccc(Cl)cc2)cc1 |
| 10 | 10 | COc1ccc(/C=C(/SCc2ccc(F)cc2)C(=O)c2ccc(Cl)cc2)c(OC)c1OC |
| 1 | 1 | CSc1ccc(/C=C(\C(=O)c2ccc(Br)cc2)S(=O)(=O)c2ccc(C)cc2)cc1 |
| 50 | 25 | O=C(/C(=C\c1ccc(O)cc1O)SCc1cccc(Cl)c1)c1ccc(Br)cc1 |
| 25 | 10 | O=C(/C(=C\c1ccc(O)cc1)SCc1ccc(F)cc1)c1ccc(Cl)cc1 |
| 1 | 1 | O=C(/C(=C\c1ccccc1OCc1ccccc1)SCc1ccc(F)cc1)c1ccc(Cl)cc1 |
| 1 | 1 | O=C(/C(=C\c1ccccc1OCc1ccccc1)Sc1ccc(F)cc1)c1ccc(Cl)cc1 |
